pIC50: −log10 of the molar value. Active and inactive are the calls of the source. The rule behind the calls is not given here.
Key:
[1] = Antioxidant activity assessed as DPPH free radical scavenging activity after 30 mins by spectrophotometry; assay type: physicochemical
In short: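 DPPH radical (final 400 µM, in ethanol) mixed with test compound at 25–400 µM at room temperature; absorbance at 517 nm recorded at intervals over 90 min; % reducing capacity taken at 30 min, IC50 from this; means ± sem of at least two independent experiments.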

[2] = Cytoprotective activity against H2O2-induced cytotoxicity in mouse C2 cells assessed as cell viability at 1 uM after 24 hrs by MTT assay (reference value: 83.1 +/- 3.5%); assay type: functional; conditions: C2, 24 h, read-out: Activity
[3] = Cytoprotective activity against H2O2-induced cytotoxicity in mouse C2 cells assessed as cell viability at 15 uM after 24 hrs by MTT assay (reference value: 83.1 +/- 3.5%); assay type: functional; conditions: C2, 24 h, read-out: Activity
[4] = Cytoprotective activity against H2O2-induced cytotoxicity in mouse C2 cells assessed as cell viability at 30 uM after 24 hrs by MTT assay (reference value: 83.1 +/- 3.5%); assay type: functional; conditions: C2, 24 h, read-out: Activity
[5] = Cytoprotective activity against H2O2-induced cytotoxicity in mouse C2 cells assessed as cell viability at 50 uM after 24 hrs by MTT assay (reference value: 83.1 +/- 3.5%); assay type: functional; conditions: C2, 24 h, read-out: Activity
[6] = Cytotoxic activity against mouse C2 cells assessed as cell viability at 15 uM after 24 hrs by MTT assay (reference value: 100%); assay type: cell-based; conditions: read-out: Activity
In short: (§1)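 Serum-deprived C2 myoblasts (≥3 h, 70% confluence) incubated with compound alone (DMSO vehicle) for 24 h; MTT read at 540 nm after lysis in 0.1 M HCl/isopropanol, expressed as % of untreated control; means ± sem of ≥3 independent experiments.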

[7] = Cytoprotective activity against curcumin-induced cytotoxicity in mouse C2 cells assessed as cell viability at 15 uM after 24 hrs by MTT assay (reference value: 83.8 +/- 0.4%); assay type: functional; conditions: C2, 24 h, read-out: Activity
C2 [8] = assay: Inhibition of H2O2-induced ERK phosphorylation in mouse C2 cells at 15 uM pre-incubated for 30 mins before H2O2 exposure for 15 mins by SDS-PAGE and immunoblotting method; assay type: cell-based
In short: (§2)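 C2 myoblasts pre-incubated 30 min with compound, then 1 mM H2O2 for 15 min. Lysates in buffer G (30 µg) run on SDS–PAGE and immunoblotted for phospho-ERKs or phospho-JNKs, actin as loading control; ECL, densitometry; means ± sem, ≥3 experiments; one-way ANOVA with Bonferroni post-test.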

C2 [9] = assay: Inhibition of H2O2-induced JNK phosphorylation in mouse C2 cells at 15 uM pre-incubated for 30 mins before H2O2 exposure for 15 mins by SDS-PAGE and immunoblotting method; assay type: cell-based; in short: as §2
C2 [10] = assay: Inhibition of curcumin-induced ERK phosphorylation in mouse C2 cells at 15 uM pre-incubated for 30 mins before curcumin exposure for 15 mins by SDS-PAGE and immunoblotting method; assay type: cell-based
In short: (§3)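 Cells pre-treated 30 min with compound, then 50 µM curcumin for 15 min; whole-cell extracts (buffer G, 30 µg) immunoblotted for phospho-ERKs, actin loading control, ECL and densitometry; means ± sem of ≥3 experiments, one-way ANOVA/Bonferroni.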

C2 [11] = assay: Inhibition of curcumin-induced JNK in mouse C2 cells assessed as reduction in c-Jun phosphorylation at 15 uM pre-incubated for 30 mins before curcumin exposure for 4 hrs by Western blotting method; assay type: cell-based
In short: (§4)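 After 30 min pre-incubation with compound and 4 h 50 µM curcumin, nuclear extracts prepared by subcellular fractionation (25 µg) immunoblotted for phospho-c-Jun, with total c-Jun as loading control; densitometry, means ± sem of ≥3 experiments, one-way ANOVA/Bonferroni.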

C2 [12] = assay: Inhibition of curcumin-induced apoptosis in mouse C2 cells assessed as reduction in PARP cleavage at 15 uM pre-incubated for 30 mins before curcumin exposure for 4 hrs by SDS-PAGE and immunoblotting method; assay type: functional, cell-based
In short: (§5)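 C2 cells pre-incubated 30 min with compound, then 50 µM curcumin for 4 h; buffer G lysates (30 µg) immunoblotted with antibody detecting full-length PARP and the 89 kDa fragment, actin loading control; densitometry, means ± sem of ≥3 experiments, one-way ANOVA with Bonferroni.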

[13] = Effect on PARP protein level in mouse C2 cells at 15 uM incubated for 30 mins by SDS-PAGE and immunoblotting method; assay type: cell-based; conditions: c2, 0.5 h
C2 [14] = assay: Inhibition of curcumin-induced JNK phosphorylation in mouse C2 cells at 15 uM pre-incubated for 30 mins before curcumin exposure for 2 hrs by SDS-PAGE and immunoblotting method
[15] = Cytotoxic activity against mouse C2 cells assessed as cell viability at 50 uM after 24 hrs by MTT assay (reference value: 100%); assay type: cell-based; conditions: read-out: Activity; in short: as §1
C2 [16] = assay: Inhibition of H2O2-induced ERK phosphorylation in mouse C2 cells at 30 uM pre-incubated for 30 mins before H2O2 exposure for 15 mins by SDS-PAGE and immunoblotting method; assay type: cell-based; in short: as §2
C2 [17] = assay: Inhibition of H2O2-induced JNK phosphorylation in mouse C2 cells at 30 uM pre-incubated for 30 mins before H2O2 exposure for 15 mins by SDS-PAGE and immunoblotting method; assay type: cell-based; in short: as §2
C2 [18] = assay: Inhibition of curcumin-induced ERK phosphorylation in mouse C2 cells at 30 uM pre-incubated for 30 mins before curcumin exposure for 15 mins by SDS-PAGE and immunoblotting method; assay type: cell-based; in short: as §3
C2 [19] = assay: Inhibition of curcumin-induced JNK in mouse C2 cells assessed as reduction in c-Jun phosphorylation at 30 uM pre-incubated for 30 mins before curcumin exposure for 4 hrs by Western blotting method; assay type: cell-based; in short: as §4
C2 [20] = assay: Inhibition of curcumin-induced apoptosis in mouse C2 cells assessed as reduction in PARP cleavage at 30 uM pre-incubated for 30 mins before curcumin exposure for 4 hrs by SDS-PAGE and immunoblotting method; assay type: functional, cell-based; in short: as §5
[21] = Effect on PARP protein level in mouse C2 cells at 30 uM incubated for 30 mins by SDS-PAGE and immunoblotting method; assay type: cell-based; conditions: c2, 0.5 h
[22] = Cytotoxic activity against mouse C2 cells assessed as cell viability at 30 uM after 24 hrs by MTT assay (reference value: 100%); assay type: cell-based; conditions: read-out: Activity; in short: as §1
[23] = Cytoprotective activity against curcumin-induced cytotoxicity in mouse C2 cells assessed as cell viability at 30 uM after 24 hrs by MTT assay (reference value: 83.8 +/- 0.4%); assay type: functional; conditions: C2, 24 h, read-out: Activity
C2 [24] = assay: Inhibition of curcumin-induced JNK phosphorylation in mouse C2 cells at 30 uM pre-incubated for 30 mins before curcumin exposure for 2 hrs by SDS-PAGE and immunoblotting method
C2 [25] = assay: Inhibition of curcumin-induced apoptosis in mouse C2 cells assessed as reduction in PARP cleavage at 2.5 uM pre-incubated for 30 mins before curcumin exposure for 4 hrs by SDS-PAGE and immunoblotting method; assay type: functional, cell-based; in short: as §5
[26] = Effect on PARP protein level in mouse C2 cells at 2.5 uM incubated for 30 mins by SDS-PAGE and immunoblotting method; assay type: cell-based; conditions: c2, 0.5 h

Row | SMILES | pIC50 [1] | viability at 1 µM [2] [%] | viability at 15 µM [3] [%] | viability at 30 µM [4] [%] | viability at 50 µM [5] [%] | viability at 24 h, 15 µM [6] [%] | viability at 15 µM [7] [%] | inhibition (C2 [8]) [%] | inhibition (C2 [9]) [%] | inhibition (C2 [10]) [%] | inhibition (C2 [11]) | inhibition (C2 [14]) | further results
1 | COc1cc(/C=C/C(=O)CC(=O)/C=C/c2ccc(O)c(OC)c2)ccc1O [CURCUMIN] | – | 85.5 | 90.2 | 93.1 | 53.6 | – | – | 55 | 81 | – | – | – | viability at 24 h, 50 µM [15]: 83.8%
2 | COc1ccc2[nH]cc(CCNC(C)=O)c2c1 [MELATONIN] | – | – | 92.5 | – | – | 96.9 | 98.5 | – | – | 53 | 57% | 50% | –
3 | N#C/C(=C1/Nc2ccccc2S1)c1ccnc(NCCc2cccnc2)n1 | – | – | – | – | – | – | – | – | – | – | – | – | inhibition (C2 [25]): Active; Activity [26]: Non-toxic

Now from value to molecule, other results behind:

Row | pIC50 [1] | SMILES | viability at 1 µM [2] [%] | viability at 15 µM [3] [%] | viability at 30 µM [4] [%] | viability at 50 µM [5] [%] | viability at 24 h, 15 µM [6] [%] | viability at 15 µM [7] [%] | inhibition (C2 [8]) [%] | inhibition (C2 [9]) [%] | inhibition (C2 [10]) [%] | inhibition (C2 [11]) | inhibition (C2 [14]) | further results
4 | 4.02 | Oc1ccc(/C=C/c2cc(O)cc(O)c2)cc1 [RESVERATROL] | – | – | – | – | – | – | – | – | – | – | – | –
5 | 3.92 | CN1CC(O)(c2ccc(-c3ccccc3)cc2)Oc2ccccc21 (centres undefined) | 84.6 | 97.1 | 76.2 | 71.6 | 98.1 | 53.6 | 55 | 81 | 79 | inactive | inactive | inhibition (C2 [12]): inactive; Activity [13]: Non-toxic
6 | 3.57 | CN1CC(O)(c2ccc(-c3ccccc3)cc2)Sc2ccccc21 (centres undefined) | 81.6 | 87.1 | 99.1 | 97.6 | – | – | – | – | – | – | – | inhibition (C2 [16]): 55%; inhibition (C2 [17]): 81%; inhibition (C2 [18]): 53%; inhibition (C2 [19]): 40%; inhibition (C2 [20]): Active; Activity [21]: Non-toxic; viability at 24 h, 30 µM [22]: 99.5%; viability at 30 µM [23]: 99.1%; inhibition (C2 [24]): 50%

Source: ChEMBL document CHEMBL3392958, “Evaluation of two novel antioxidants with differential effects on curcumin-induced apoptosis in C2 skeletal myoblasts; involvement of JNKs” (Bioorg Med Chem, 2015)
